Test results published in ChEMBL document CHEMBL1772978, “Exploration of the activity of 7-pyrrolidino-8-methoxyisothiazoloquinolones against methicillin-resistant Staphylococcus aureus (MRSA)” (J Med Chem, 2011).
≈ marks a conversion by molar mass, not a printed value.

What was measured:
Staphylococcus aureus [1] = experiment: Antibacterial activity against methicillin-sensitive Staphylococcus aureus ATCC 29213 after 24 hrs by microdilution method; type: functional; conditions: ATCC 29213, 24 h
Method in brief: (§1)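 MIC taken as the lowest concentration with no visible bacterial growth after 18-24 h at 37 °C, given in μg/mL; modal value of multiple experiments.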

[2] = Cytotoxicity against human Hep2 cells after 72 hrs by alamar blue assay; type: cell-based; conditions: HEp-2 cells
Staphylococcus aureus [3] = experiment: Antibacterial activity against methicillin- and quinolone-resistant Staphylococcus aureus ATCC700699 after 24 hrs by microdilution method; type: functional; conditions: ATCC700699, 24 h
Method in brief: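 Broth microdilution; MIC read as the lowest compound concentration that prevents visible bacterial growth after incubation at 37 °C for 18–24 h, and expressed in μg/mL.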

Escherichia coli = experiment: Antibacterial activity against Escherichia coli ATCC25922 after 24 hrs by microdilution method; type: functional; conditions: ATCC25922, 24 h; method in brief: as §1

Structure (SMILES)	MIC (Staphylococcus aureus [1]) [µg/mL]	CC50 at 72 h [2] [µM]	MIC (Staphylococcus aureus [3]) [µg/mL]	MIC (Escherichia coli) [µg/mL]
COc1c(N2CC[C@@H](C(N)c3ccccn3)C2)c(F)cc2c(=O)c3c(=O)[nH]sc3n(C3CC3)c12 (mixture of isomers)	0.008	1	0.13	0.06
COc1c(N2CC[C@@H](C3(N)CC3)C2)c(F)cc2c(=O)c3c(=O)[nH]sc3n(C3CC3)c12	0.001 (≈ 0.00232 µM)	4	0.06 (≈ 0.139 µM)	0.008 (≈ 0.0186 µM)
CCNC(C)[C@@H]1CCN(c2c(F)cc3c(=O)c4c(=O)[nH]sc4n(C4CC4)c3c2OC)C1 (mixture of isomers)	0.008	40	0.25	0.06
COc1c(N2CC[C@@H](CN(C)C)C2)c(F)cc2c(=O)c3c(=O)[nH]sc3n(C3CC3)c12	0.06 (≈ 0.139 µM)	> 100	4 (≈ 9.25 µM)	0.13 (≈ 0.301 µM)
COc1c(N2CC[C@@H](CNC3CC3)C2)c(F)cc2c(=O)c3c(=O)[nH]sc3n(C3CC3)c12	0.004 (≈ 0.009 µM)	23	0.06 (≈ 0.135 µM)	0.03 (≈ 0.0675 µM)
COc1c(N2CC[C@@H](C(C)NCC3CC3)C2)c(F)cc2c(=O)c3c(=O)[nH]sc3n(C3CC3)c12 (mixture of isomers)	0.03	43	0.5	0.25
COc1c(N2CC[C@@H](C(C)NC3CCCC3)C2)c(F)cc2c(=O)c3c(=O)[nH]sc3n(C3CC3)c12 (mixture of isomers)	0.06	42	4	
O=c1[nH]sc2c1c(=O)c1cc(F)c(N3CCNCC3)cc1n2C1CC1	0.06 (≈ 0.166 µM)	7	4 (≈ 11.1 µM)	0.004 (≈ 0.0111 µM)
COc1c(N2CC[C@@H](C(C)NCC(F)(F)F)C2)c(F)cc2c(=O)c3c(=O)[nH]sc3n(C3CC3)c12 (mixture of isomers)	0.13	41	4	
COc1c(N2CC[C@@H]([C@@H](C)N)C2)c(F)cc2c(=O)c3c(=O)[nH]sc3n(C3CC3)c12	0.02 (≈ 0.0478 µM)	33	0.25 (≈ 0.597 µM)	0.03 (≈ 0.0717 µM)
CNC(C)(C)[C@@H]1CCN(c2c(F)cc3c(=O)c4c(=O)[nH]sc4n(C4CC4)c3c2OC)C1	0.008 (≈ 0.0179 µM)	28	0.13 (≈ 0.291 µM)	0.13 (≈ 0.291 µM)
CN[C@H]1CCN(c2c(F)cc3c(=O)c4c(=O)[nH]sc4n(C4CC4)c3c2OC)C1	0.03 (≈ 0.0742 µM)	41	2 (≈ 4.94 µM)	0.06 (≈ 0.148 µM)
COc1c(N2CCC(C(C)(C)NC3CC3)C2)c(F)cc2c(=O)c3c(=O)[nH]sc3n(C3CC3)c12 (racemic)	0.02 (≈ 0.0423 µM)	54	0.25 (≈ 0.529 µM)	0.25 (≈ 0.529 µM)
COc1c(N2CC[C@@H](CN)C2)c(F)cc2c(=O)c3c(=O)[nH]sc3n(C3CC3)c12	0.008 (≈ 0.0198 µM)	11	0.25 (≈ 0.618 µM)	0.004 (≈ 0.00989 µM)
COc1c(N2CC[C@H](C(C)(C)N)C2)c(F)cc2c(=O)c3c(=O)[nH]sc3n(C3CC3)c12	0.03 (≈ 0.0694 µM)	61	2 (≈ 4.62 µM)	0.13 (≈ 0.301 µM)
CN[C@@H]1CCN(c2c(F)cc3c(=O)c4c(=O)[nH]sc4n(C4CC4)c3c2OC)C1	0.006 (≈ 0.0148 µM)	42	4 (≈ 9.89 µM)	0.06 (≈ 0.148 µM)
CC[C@H](NC)[C@@H]1CCN(c2c(F)cc3c(=O)c4c(=O)[nH]sc4n(C4CC4)c3c2OC)C1 (mixture of isomers)	0.008	29	0.5	0.06
COc1c(N2CC[C@@H](C(C)NC3CC3)C2)c(F)cc2c(=O)c3c(=O)[nH]sc3n(C3CC3)c12 (mixture of isomers)	0.004	25	0.06	0.06
COc1c(N2CC[C@H](CN)C2)c(F)cc2c(=O)c3c(=O)[nH]sc3n(C3CC3)c12	0.008 (≈ 0.0198 µM)	11	0.25 (≈ 0.618 µM)	0.03 (≈ 0.0742 µM)
COc1c(N2CC[C@@H](C(C)N(C)C)C2)c(F)cc2c(=O)c3c(=O)[nH]sc3n(C3CC3)c12 (mixture of isomers)	0.03	40	1	0.06
COc1c(N2CC[C@@H](C(N)c3ncco3)C2)c(F)cc2c(=O)c3c(=O)[nH]sc3n(C3CC3)c12 (mixture of isomers)	0.004	5	0.25	0.06
CNC(C)[C@H]1CCN(c2c(F)cc3c(=O)c4c(=O)[nH]sc4n(C4CC4)c3c2OC)C1 (mixture of isomers)	0.06	> 100	2	0.13
COc1c(N2CC[C@@H](N)C2)c(F)cc2c(=O)c3c(=O)[nH]sc3n(C3CC3)c12	0.03 (≈ 0.0768 µM)	25	2 (≈ 5.12 µM)	0.008 (≈ 0.0205 µM)

Structure (SMILES)	MIC (Staphylococcus aureus [1]) [µg/mL]	CC50 at 72 h [2] [µM]	MIC (Staphylococcus aureus [3]) [µg/mL]	MIC (Escherichia coli) [µg/mL]
COc1c(N2CC[C@@H](CNC(C)C)C2)c(F)cc2c(=O)c3c(=O)[nH]sc3n(C3CC3)c12	0.02 (≈ 0.0448 µM)	33	0.5 (≈ 1.12 µM)	0.06 (≈ 0.134 µM)
COc1c(N2CC[C@H](C(C)NC3CC3)C2)c(F)cc2c(=O)c3c(=O)[nH]sc3n(C3CC3)c12 (mixture of isomers)	0.02	43	0.13	0.13
COc1c(N2CC[C@@H]([C@H](C)N(C)C)C2)c(F)cc2c(=O)c3c(=O)[nH]sc3n(C3CC3)c12	0.008 (≈ 0.0179 µM)	39	0.5 (≈ 1.12 µM)	0.06 (≈ 0.134 µM)
CNC[C@@H]1CCN(c2c(F)cc3c(=O)c4c(=O)[nH]sc4n(C4CC4)c3c2OC)C1	0.008 (≈ 0.0191 µM)	28	0.5 (≈ 1.19 µM)	0.06 (≈ 0.143 µM)
COc1c(N2CCNCC2)c(F)cc2c(=O)c3c(=O)[nH]sc3n(C3CC3)c12	0.06 (≈ 0.154 µM)	27	4 (≈ 10.2 µM)	0.03 (≈ 0.0768 µM)
CCNC(C)(C)[C@@H]1CCN(c2c(F)cc3c(=O)c4c(=O)[nH]sc4n(C4CC4)c3c2OC)C1	0.02 (≈ 0.0434 µM)	50	0.5 (≈ 1.09 µM)	0.13 (≈ 0.282 µM)
COc1c(N2CC[C@H](N)C2)c(F)cc2c(=O)c3c(=O)[nH]sc3n(C3CC3)c12	0.008 (≈ 0.0205 µM)	19	0.5 (≈ 1.28 µM)	0.008 (≈ 0.0205 µM)
CNC(C)[C@@H]1CCN(c2c(F)cc3c(=O)c4c(=O)[nH]sc4n(C4CC4)c3c2OC)C1 (mixture of isomers)	0.008	42	0.25	0.03
COc1c(N2CC[C@H]([C@@H](C)N)C2)c(F)cc2c(=O)c3c(=O)[nH]sc3n(C3CC3)c12	0.02 (≈ 0.0478 µM)	51	1 (≈ 2.39 µM)	0.06 (≈ 0.143 µM)
CC[C@@H](NC)[C@@H]1CCN(c2c(F)cc3c(=O)c4c(=O)[nH]sc4n(C4CC4)c3c2OC)C1	0.03 (≈ 0.0672 µM)	58	2 (≈ 4.48 µM)	0.13 (≈ 0.291 µM)
COc1c(N2CC[C@@H](C(C)(C)N(C)C)C2)c(F)cc2c(=O)c3c(=O)[nH]sc3n(C3CC3)c12	0.06 (≈ 0.13 µM)	90	1 (≈ 2.17 µM)	0.13 (≈ 0.282 µM)
COc1c(N2CC[C@@H](C(C)(C)NCCF)C2)c(F)cc2c(=O)c3c(=O)[nH]sc3n(C3CC3)c12	0.004 (≈ 0.00836 µM)	19	0.06 (≈ 0.125 µM)	0.06 (≈ 0.125 µM)
COc1c(N2CC[C@@H](C(C)N)C2)c(F)cc2c(=O)c3c(=O)[nH]sc3n(C3CC3)c12 (mixture of isomers)	0.004	9	0.06	0.02
COc1c(N2CC[C@@H](CNCCF)C2)c(F)cc2c(=O)c3c(=O)[nH]sc3n(C3CC3)c12	0.008 (≈ 0.0178 µM)	18	0.13 (≈ 0.289 µM)	0.03 (≈ 0.0666 µM)
COc1c(N2CCC(CNCC(C)C)C2)c(F)cc2c(=O)c3c(=O)[nH]sc3n(C3CC3)c12 (racemic)	0.06 (≈ 0.13 µM)	46	4 (≈ 8.68 µM)	0.13 (≈ 0.282 µM)
COc1c(N2CC[C@@H](C(N)c3nccs3)C2)c(F)cc2c(=O)c3c(=O)[nH]sc3n(C3CC3)c12 (mixture of isomers)	0.004	5	0.06	0.13
CN[C@H](C)[C@@H]1CCN(c2c(F)cc3c(=O)c4c(=O)[nH]sc4n(C4CC4)c3c2OC)C1	0.02 (≈ 0.0462 µM)	29	0.5 (≈ 1.16 µM)	0.06 (≈ 0.139 µM)
COc1c(N2CC[C@@H](C(C)(C)NCC(C)C)C2)c(F)cc2c(=O)c3c(=O)[nH]sc3n(C3CC3)c12	0.06 (≈ 0.123 µM)	88	2 (≈ 4.09 µM)	1 (≈ 2.05 µM)
COc1c(N2CC[C@@H]([C@@H](C)NCCF)C2)c(F)cc2c(=O)c3c(=O)[nH]sc3n(C3CC3)c12	0.004 (≈ 0.00861 µM)	74	0.25 (≈ 0.538 µM)	0.06 (≈ 0.129 µM)
COc1c(N2CC[C@H](C(C)N)C2)c(F)cc2c(=O)c3c(=O)[nH]sc3n(C3CC3)c12 (mixture of isomers)	0.03		1	0.06
COc1c(N2CC[C@H]([C@H](C)N)C2)c(F)cc2c(=O)c3c(=O)[nH]sc3n(C3CC3)c12	0.03 (≈ 0.0717 µM)	15	1 (≈ 2.39 µM)	0.06 (≈ 0.143 µM)
CCN[C@@H](C)[C@@H]1CCN(c2c(F)cc3c(=O)c4c(=O)[nH]sc4n(C4CC4)c3c2OC)C1	0.004 (≈ 0.00896 µM)	27	0.13 (≈ 0.291 µM)	0.06 (≈ 0.134 µM)
COc1c(N2CC[C@@H](C(C)NC(C)C)C2)c(F)cc2c(=O)c3c(=O)[nH]sc3n(C3CC3)c12 (mixture of isomers)	0.02	51	0.5	0.5
